From ChEMBL document CHEMBL4616716, “ONO-8430506: A Novel Autotaxin Inhibitor That Enhances the Antitumor Effect of Paclitaxel in a Breast Cancer Model” (ACS Med Chem Lett, 2020)
One block for each molecule: values may come before it.

How the values were obtained:
Autotaxin [1] = biological target: T1, Autotaxin (Homo sapiens, UniProt Q13822); experiment: Inhibition of recombinant human ATX assessed as reduction in choline release using LPC(16:0) as substrate incubated for 15 hrs
Summary of the method: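 Recombinant human ATX with 16:0 LPC as substrate. Single-point inhibition was tested at 30 μM, and IC50 values were determined.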

Autotaxin [2] = biological target: T1, Autotaxin; experiment: Inhibition of LysoPLD activity of ATX in human plasma assessed as reduction in choline release using LPC(16:0) as substrate incubated for 15 hrs; format: cell-free
Summary of the method: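 LysoPLD activity in human plasma with 16:0 LPC as substrate; IC50 determined.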

Autotaxin [3] = biological target: T1, Autotaxin; experiment: Selectivity index, ratio of IC50 for LysoPLD activity of ATX in human plasma to IC50 for recombinant human ATX assessed as reduction in choline release using LPC(16:0) as substrate incubated for 15 hrs
Summary of the method: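 Ratio of two IC50 values. One comes from LysoPLD activity in human plasma. The other comes from purified recombinant human ATX. Both assays use 16:0 LPC as substrate.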

[4] = Protein binding in human plasma measured after 4 hrs by LC-MS/MS analysis; format: ADME, cell-free; conditions: read-out: PPB (converted)
[5] = Octanol/phosphate buffer partition coefficient, LogD of compound at pH 7.4 mixed for 1 hr using benchtop-rotator followed by further incubation for 1 hr by ESI-LC-MS/MS analysis; format: physicochemical
[6] = Protein binding in rat plasma measured after 4 hrs by LC-MS/MS analysis; format: ADME, cell-free; conditions: read-out: PPB (converted)
[7] = Drug metabolism in human hepatocytes assessed as compound isomerization by measuring conversion ratio at 1 uM incubated for 2 hrs by LC-MS/MS analysis; format: ADME, cell-based, Hepatocyte; conditions: read-out: Drug metabolism
Summary of the method: (§1)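 Hepatocytes from human, rat, dog and monkey were incubated with the trans isomer. The conversion ratio is the cis isomer concentration over the sum of cis and trans, 2 h after the start of incubation.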

[8] = Drug metabolism in rat hepatocytes assessed as compound isomerization by measuring conversion ratio at 1 uM incubated for 2 hrs by LC-MS/MS analysis; format: ADME, cell-based, Hepatocyte; conditions: read-out: Drug metabolism; summary of the method: as §1
[9] = Drug metabolism in dog hepatocytes assessed as compound isomerization by measuring conversion ratio at 1 uM incubated for 2 hrs by LC-MS/MS analysis; format: ADME, cell-based, Canis lupus familiaris, Hepatocyte; conditions: read-out: Drug metabolism; summary of the method: as §1
[10] = Drug metabolism in monkey hepatocytes assessed as compound isomerization by measuring conversion ratio at 1 uM incubated for 2 hrs by LC-MS/MS analysis; format: ADME, cell-based, Macaca mulatta, Hepatocyte; conditions: rhesus monkey, read-out: Drug metabolism; summary of the method: as §1
[11] = Metabolic stability in human hepatocytes assessed as parent compound remaining at 1 uM measured after 2 hrs by LC-MS/MS analysis; format: ADME, cell-based, Hepatocyte; conditions: read-out: Stability
Summary of the method: (§2)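 Human and rat hepatocyte incubation; percent parent remaining after 2 h.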

[12] = Metabolic stability in rat hepatocytes assessed as parent compound remaining at 1 uM measured after 2 hrs by LC-MS/MS analysis; format: ADME, cell-based, Hepatocyte; conditions: read-out: Stability; summary of the method: as §2
[13] = Plasma clearance in Sprague-Dawley rat at 1 mg/kg, iv by LC-MS/MS analysis; format: ADME, organism-based
Summary of the method: (§3)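 Single-dose rat PK, 1 mg/kg iv and 3 mg/kg po, n = 3. Plasma clearance was taken from the iv dose. Bioavailability was calculated from the iv and oral doses.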

[14] = Oral bioavailability in Sprague-Dawley rat at 3 mg/kg by LC-MS/MS analysis; format: ADME, organism-based; conditions: in vivo; summary of the method: as §3
[15] = AUC in Sprague-Dawley rat at 0.5 mg/kg, po administered as single cassette dosing by LC-MS/MS analysis; format: ADME, organism-based; conditions: in vivo
Summary of the method: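 Rat cassette dosing, 0.5 mg/kg oral; plasma AUC reported.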

[16] = Cmax in SCID mouse at 1 mg/kg, po administered as single dose by LC-MS/MS analysis; format: ADME, organism-based; parameters: dose 1 mg/kg, route oral; conditions: in vivo
[17] = Half life in SCID mouse at 1 mg/kg, po administered as single dose by LC-MS/MS analysis; format: ADME, organism-based; conditions: in vivo
[18] = Cmax in Sprague-Dawley rat at 1 mg/kg, po administered as single dose by LC-MS/MS analysis; format: ADME, organism-based; parameters: dose 1 mg/kg, route oral; conditions: in vivo
[19] = Volume of distribution at steady state in Sprague-Dawley rat at 0.3 mg/kg, iv administered as single dose by LC-MS/MS analysis; format: ADME, organism-based; conditions: in vivo, read-out: Vdss
[20] = Half life in Sprague-Dawley rat at 0.3 mg/kg, iv administered as single dose by LC-MS/MS analysis; format: ADME, organism-based; conditions: in vivo
[21] = Half life in Sprague-Dawley rat at 1 mg/kg, po administered as single dose by LC-MS/MS analysis; format: ADME, organism-based; conditions: in vivo
[22] = Clearance in Sprague-Dawley rat at 0.3 mg/kg, iv administered as single dose by LC-MS/MS analysis; format: ADME, organism-based; conditions: in vivo
[23] = Cmax in Beagle dog at 1 mg/kg, po administered as single dose by LC-MS/MS analysis; format: ADME, organism-based, Canis lupus familiaris; parameters: dose 1 mg/kg, route oral; conditions: in vivo
[24] = Volume of distribution at steady state in Beagle dog at 0.3 mg/kg, iv administered as single dose by LC-MS/MS analysis; format: ADME, organism-based, Canis lupus familiaris; conditions: in vivo, read-out: Vdss
[25] = Half life in Beagle dog at 0.3 mg/kg, iv administered as single dose by LC-MS/MS analysis; format: ADME, organism-based, Canis lupus familiaris; conditions: in vivo
[26] = Half life in Beagle dog at 1 mg/kg, po administered as single dose by LC-MS/MS analysis; format: ADME, organism-based, Canis lupus familiaris; conditions: in vivo
[27] = Clearance in Beagle dog at 0.3 mg/kg, iv administered as single dose by LC-MS/MS analysis; format: ADME, organism-based, Canis lupus familiaris; conditions: in vivo
[28] = Cmax in cynomolgus monkey at 1 mg/kg, po administered as single dose by LC-MS/MS analysis; format: ADME, organism-based, Macaca fascicularis; parameters: dose 1 mg/kg, route oral; conditions: in vivo
[29] = Oral bioavailability in cynomolgus monkey at 1 mg/kg administered as single dose by LC-MS/MS analysis; format: ADME, organism-based, Macaca fascicularis; conditions: in vivo
[30] = Oral bioavailability in Beagle dog at 1 mg/kg administered as single dose by LC-MS/MS analysis; format: ADME, organism-based, Canis lupus familiaris; conditions: in vivo
[31] = Oral bioavailability in Sprague-Dawley rat at […] administered as single dose by LC-MS/MS analysis; format: ADME, organism-based; conditions: in vivo; summary of the method: as §3
MDA-MB-231 [32] = experiment: Antitumor activity against human MDA-MB-231 cells xenografted in SCID mouse assessed as tumor growth inhibition at 100 mg/kg, po administered twice daily for 32 days and […] relative to control; format: functional; conditions: MDA-MB-231, po, read-out: TGI
Summary of the method: (§4)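 MDA-MB-231 human breast tumour-bearing mice dosed orally at 30 or 100 mg/kg twice daily for 32 days. Where combined, paclitaxel was given at 20 mg/kg ip three times weekly for 5 weeks. Tumour volume was followed and reported at day 32. Tumour growth inhibition was taken from median tumour volume versus vehicle. Groups of n = 8–9 were compared by Student t test.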

MDA-MB-231 [33] = experiment: (§5) Potentiation of paclitaxel-induced antitumor activity against human MDA-MB-231 cells xenografted in SCID mouse assessed as tumor growth inhibition at 30 mg/kg, po administered twice daily for 32 days in combination with paclitaxel at 20 mg/kg, ip three times weekly for 5 weeks and measured on […] (reference value: 81.5%); format: functional; summary of the method: as §4
MDA-MB-231 [34] = experiment: as §5, with “100” for “30”, “and” for “and measured on”; format: functional; summary of the method: as §4
Autotaxin [35] = biological target: T1, Autotaxin; experiment: In vivo inhibition of lysoPLD activity of ATX in SCID mouse plasma xenografted with human MDA-MB-231 cells at 30 mg/kg, po administered twice daily for 32 days in combination with paclitaxel at 20 mg/kg, ip three times weekly for 5 weeks and measured at 18 hrs post-last dose relative to control; format: functional, organism-based
Autotaxin [36] = biological target: T1, Autotaxin; experiment: In vivo inhibition of lysoPLD activity of ATX in SCID mouse plasma xenografted with human MDA-MB-231 cells at 100 mg/kg, po administered twice daily for 32 days in combination with paclitaxel at 20 mg/kg, ip three times weekly for 5 weeks and measured at 18 hrs post-last dose relative to control; format: functional, organism-based
[37] = Volume of distribution at steady state in cynomolgus monkey at 0.3 mg/kg, iv administered as single dose by LC-MS/MS analysis; format: ADME, organism-based, Macaca fascicularis; conditions: in vivo, read-out: Vdss
[38] = Half life in cynomolgus monkey at 0.3 mg/kg, iv administered as single dose by LC-MS/MS analysis; format: ADME, organism-based, Macaca fascicularis; conditions: in vivo
[39] = Clearance in cynomolgus monkey at 0.3 mg/kg, iv administered as single dose by LC-MS/MS analysis; format: ADME, organism-based, Macaca fascicularis; conditions: in vivo

Structure (SMILES): O=C(O)c1cccc(CC(=O)N2CCc3c(n(Cc4cccc(F)c4)c4ncccc34)C2)c1
IC50 (Autotaxin [1]): 100 nM | fraction unbound at 4 h [4]: 0.011

Structure (SMILES): O=C(C[C@H]1CC[C@H](C(=O)O)CC1)N1CCc2c(n(Cc3ccc(F)cc3F)c3ncccc23)C1
logD at 1 h [5]: 1.15 | IC50 (Autotaxin [2]): 7.3 nM | fraction unbound at 4 h [4]: 0.016 | fraction unbound at 4 h [6]: 0.021 | metabolised at 2 h, 1 µM [7]: 29.8% | metabolised at 2 h, 1 µM [8]: 14.4% | metabolised at 2 h, 1 µM [9]: 9% | metabolised at 2 h, 1 µM [10]: 21.4%

Structure (SMILES): O=C(O)CCCCC(=O)N1CCc2c(n(Cc3cccc(F)c3)c3ncccc23)C1
IC50 (Autotaxin [1]): 50 nM | logD at 1 h [5]: 0.51 | remaining at 2 h, 1 µM [11]: 29% | remaining at 2 h, 1 µM [12]: 10% | clearance [13]: 7.5 mL/min/kg | bioavailability [14]: 30%

Structure (SMILES): O=C(O)CCCCCC(=O)N1CCc2c(n(Cc3ccccc3)c3ncccc23)C1
IC50 (Autotaxin [1]): 250 nM

Structure (SMILES): O=C(O)CCCC(=O)N1CCc2c(n(Cc3ccccc3)c3ncccc23)C1
IC50 (Autotaxin [1]): 830 nM

The next lines start with results.

IC50 (Autotaxin [1]): 17 nM | IC50 (Autotaxin [2]): 260 nM | Ratio IC50 (Autotaxin [3]): 15
Structure (SMILES): CC(C)(CCCC(=O)N1CCc2c(n(Cc3cccc(F)c3)c3ncccc23)C1)C(=O)O

IC50 (Autotaxin [1]): 19 nM | logD at 1 h [5]: 1.36 | IC50 (Autotaxin [2]): 16 nM | fraction unbound at 4 h [4]: 0.006
Structure (SMILES): O=C(C[C@H]1CC[C@@H](C(=O)O)CC1)N1CCc2c(n(Cc3ccc(F)cc3F)c3ncccc23)C1

IC50 (Autotaxin [1]): 11 nM | IC50 (Autotaxin [2]): 7.9 nM | fraction unbound at 4 h [4]: 0.008 | fraction unbound at 4 h [6]: 0.061 | AUC [15]: 500 ng·h/mL
Structure (SMILES): O=C(CC12CCC(C(=O)O)(CC1)C2)N1CCc2c(n(Cc3ccc(F)cc3F)c3ncccc23)C1

IC50 (Autotaxin [1]): 17 nM | logD at 1 h [5]: 1.07 | fraction unbound at 4 h [4]: 0.007
Structure (SMILES): O=C(C[C@H]1CC[C@H](C(=O)O)CC1)N1CCc2c(n(Cc3cccc(F)c3)c3ncccc23)C1

IC50 (Autotaxin [1]): 10 nM | IC50 (Autotaxin [2]): 5.5 nM | fraction unbound at 4 h [4]: 0.01 | fraction unbound at 4 h [6]: 0.049 | AUC [15]: 842 ng·h/mL | Cmax [16]: 124 ng/mL | half-life [17]: 5.4 h | Cmax [18]: 261 ng/mL | Vd [19]: 1.47 L/kg | half-life [20]: 3.4 h | half-life [21]: 2.5 h | clearance [22]: 8.2 mL/min/kg | Cmax [23]: 1670 ng/mL | Vd [24]: 1.86 L/kg | half-life [25]: 8.9 h | half-life [26]: 5.9 h | clearance [27]: 4.7 mL/min/kg | Cmax [28]: 63 ng/mL | bioavailability [29]: 30.8% | bioavailability [30]: 71.1% | bioavailability [31]: 51.6% | inhibition (Autotaxin [35]): 97.1% | inhibition (Autotaxin [36]): 99.3% | Vd [37]: 2.27 L/kg | half-life [38]: 7.9 h | clearance [39]: 5.8 mL/min/kg
Structure (SMILES): O=C(CC12CCC(C(=O)O)(CC1)C2)N1CCc2c(n(Cc3ccc(F)cc3)c3ncccc23)C1
inhibition in vivo at 100 mg/kg (MDA-MB-231 [32]): 14.7% | TGI (MDA-MB-231 [33]): 91.2% | TGI (MDA-MB-231 [34]): 95.5%
